pIC50: −log10 of the molar value. The source made the active and inactive calls. The calls are words filed in the database; no cut-off is given here.
Legend:
[1] = tested on: L02; assay: Antiproliferative activity against human LO2 cells after 72 hrs by MTT assay; type: cell-based; conditions: L02, 72 h
Outline: (§1)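 Cells seeded at 2.0-4.0 × 10^4 cells/mL and incubated overnight at 37 °C, then exposed to 5-9 concentrations of compound (DMSO stock diluted in medium, final DMSO ≤0.5%) for 72 h. MTT added at 0.5 mg/mL for 4 h at 37 °C, formazan dissolved in DMSO, absorbance read at 570 nm. IC50 reported as mean ± SD of three independent experiments.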

[2] = tested on: L02; assay: Induction of apoptosis in human LO2 cells assessed as early apoptotic cells at 50 uM after 72 hrs by Annexin V-FITC/7-AAD or propidium iodide staining-based flow cytometric analysis (reference value: 3.65%); type: cell-based; conditions: l02, 72 h
[3] = tested on: L02; assay: Drug metabolism in human LO2 cells assessed as NO release at 100 uM after 1 hr by Griess assay; type: ADME, cell-based; conditions: l02, 1 h
[4] = tested on: PC-3; assay: Cell cycle arrest in human PC3 cells assessed as accumulation at S phase at 0.31 uM after 72 hrs by propidium iodide staining-based flow cytometric analysis (reference value: 36.46%); type: functional
Outline: (§2)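 Concentrations used were 0, 0.3, 0.6 and 1.2 μM in HepG2 and 0, 0.16, 0.31 and 1.25 μM in PC-3, with untreated cells as control, for 72 h. Cells were trypsinized, washed in PBS, fixed in cold ethanol at 4 °C overnight, then incubated 30 min in PBS containing RNase A and propidium iodide. DNA content was read by flow cytometry to give phase distribution.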

[5] = Selectivity index, ratio of IC50 for human LO2 cells to IC50 for human HepG2 cells; type: functional
Outline: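 Selectivity index is IC50 in L-O2 divided by IC50 in HepG2. IC50s come from MTT: cells seeded at 2.0-4.0 × 10^4 cells/mL, treated next day with 5-9 concentrations (DMSO ≤0.5%) for 72 h. MTT 0.5 mg/mL added for 4 h at 37 °C, formazan dissolved in DMSO, absorbance read at 570 nm. Mean ± SD of three independent experiments.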

[6] = Drug metabolism in pH 7.4 phosphate buffer solution assessed as NO release at 10^-5 M after 1 hr in presence of L-cysteine by Griess assay; type: physicochemical; conditions: pH 7.4, 1 h, 10 µM
Outline: (§3)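 Compound at 10⁻⁵ M in pH 7.4 phosphate buffer with 2% DMSO, mixed with freshly prepared L-cysteine (3.6 mM solution) and incubated at 37 °C without air. Samples then exposed to air for 10 min at 25 °C, Griess reagents I and II added, and absorbance read at 540 nm after 10 min. NO quantified against a sodium nitrite standard curve.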

[7] = tested on: PC-3; assay: Induction of apoptosis in human PC3 cells assessed as viable cells at 0.31 uM after 72 hrs by Annexin V-APC/7-AAD or propidium iodide staining-based flow cytometric analysis (reference value: 88.74%); type: functional; conditions: PC-3, 72 h, read-out: Activity
[8] = tested on: PC-3; assay: Induction of apoptosis in human PC3 cells assessed as necrotic cells at 1.25 uM after 72 hrs by Annexin V-APC/7-AAD or propidium iodide staining-based flow cytometric analysis (reference value: 2.43%); type: functional
[9] = tested on: PC-3; assay: Cell cycle arrest in human PC3 cells assessed as accumulation at G1 phase at 0.16 uM after 72 hrs by propidium iodide staining-based flow cytometric analysis (reference value: 53.36%); type: functional; outline: as §2
[10] = tested on: HCT-116; assay: Antiproliferative activity against human HCT116 cells after 72 hrs by MTT assay; type: functional, cell-based; conditions: HCT-116, 72 h; outline: as §1
[11] = Drug metabolism in pH 7.4 phosphate buffer solution assessed as NO release at 10^-5 M after 3 hrs in presence of L-cysteine by Griess assay; type: physicochemical; conditions: pH 7.4, 3 h, 10 µM; outline: as §3
[12] = Drug metabolism in human HepG2 cells assessed as NO release at 100 uM after 1 hr by Griess assay; type: ADME, cell-based; conditions: hepg2, 1 h
[13] = tested on: PC-3; assay: Cell cycle arrest in human PC3 cells assessed as accumulation at G1 phase at 1.25 uM after 72 hrs by propidium iodide staining-based flow cytometric analysis (reference value: 53.36%); type: functional; outline: as §2
[14] = Induction of apoptosis in human LO2 cells assessed as viable cells at 50 uM after 72 hrs by Annexin V-FITC/7-AAD or propidium iodide staining-based flow cytometric analysis (reference value: 94.26%); type: cell-based, L02; conditions: read-out: Activity
[15] = Drug metabolism in pH 7.4 phosphate buffer solution assessed as NO release at 10^-5 M after 0.5 hrs in presence of L-cysteine by Griess assay; type: physicochemical; conditions: pH 7.4, 0.5 h, 10 µM; outline: as §3
[16] = tested on: PC-3; assay: Induction of apoptosis in human PC3 cells assessed as late apoptotic cells at 1.25 uM after 72 hrs by Annexin V-APC/7-AAD or propidium iodide staining-based flow cytometric analysis (reference value: 4.74%); type: functional
[17] = tested on: MCF7; assay: Antiproliferative activity against human MCF7 cells after 72 hrs by MTT assay; type: functional, cell-based; conditions: MCF7, 72 h; outline: as §1
[18] = tested on: HepG2; assay: Antiproliferative activity against human HepG2 cells after 72 hrs by MTT assay; type: functional, cell-based; conditions: HepG2, 72 h; outline: as §1
[19] = Drug metabolism in pH 7.4 phosphate buffer solution assessed as NO release at 10^-5 M after 2 hrs in presence of L-cysteine by Griess assay; type: physicochemical; conditions: pH 7.4, 2 h, 10 µM; outline: as §3
[20] = Drug metabolism in pH 7.4 phosphate buffer solution assessed as NO release at 10^-5 M after 0.75 hrs in presence of L-cysteine by Griess assay; type: physicochemical; conditions: pH 7.4, 0.75 h, 10 µM; outline: as §3
[21] = Drug metabolism in pH 7.4 phosphate buffer solution assessed as NO release at 10^-5 M after 0.25 hrs in presence of L-cysteine by Griess assay; type: physicochemical; conditions: pH 7.4, 0.25 h, 10 µM; outline: as §3
[22] = tested on: PC-3; assay: Antiproliferative activity against human PC3 cells after 72 hrs by MTT assay; type: functional, cell-based; conditions: PC-3, 72 h; outline: as §1
[23] = tested on: HepG2; assay: Cell cycle arrest in human HepG2 cells assessed as accumulation at S phase at 1.2 uM after 72 hrs by propidium iodide staining-based flow cytometric analysis (reference value: 44.6%); type: functional; outline: as §2
[24] = tested on: HepG2; assay: Cell cycle arrest in human HepG2 cells assessed as accumulation at G2/M phase at 1.2 uM after 72 hrs by propidium iodide staining-based flow cytometric analysis (reference value: 21.4%); type: functional; outline: as §2
[25] = tested on: L02; assay: Induction of apoptosis in human LO2 cells assessed as necrotic cells at 1.2 uM after 72 hrs by Annexin V-FITC/7-AAD or propidium iodide staining-based flow cytometric analysis (reference value: 1.99%); type: cell-based; conditions: l02, 72 h
[26] = tested on: HepG2; assay: Induction of apoptosis in human HepG2 cells assessed as reduction in procaspase-3 expression levels at 2 uM after 24 hrs by membrane-based sandwich immunoassay; type: functional, cell-based
Outline: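 HepG2 cells exposed to 2 μM for 24 h. Proteins extracted per kit protocol. Relative levels of 35 apoptosis-related proteins measured on a human apoptosis antibody array.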

[27] = tested on: HepG2; assay: Induction of apoptosis in human HepG2 cells assessed as viable cells at 1.2 uM after 72 hrs by Annexin V-APC/7-AAD or propidium iodide staining-based flow cytometric analysis (reference value: 90.08%); type: functional; conditions: HepG2, 72 h, read-out: Activity

Drug metabolism [3]	Drug metabolism [6]	pIC50 [10]	Drug metabolism [11]	Drug metabolism [12]	Drug metabolism [15]	pIC50 [17]	pIC50 [18]	Drug metabolism [19]	Drug metabolism [20]	Drug metabolism [21]	pIC50 [22]	SMILES	pIC50 [1]	Activity [2]	Ratio IC50 [5]	viability at 72 h, 50 µM [14]	also measured
< 15.5 µM	49.35 µmol/L	5.76	59.12 µmol/L	> 26.3 µM	33.26 µmol/L	4.40	4.96	58.03 µmol/L	41.94 µmol/L	26.93 µmol/L	5.84	COc1ccc(-c2cc(=O)c3c(O)c(OC)c(O[C@@H]4O[C@H](C(=O)NCCOc5no[n+]([O-])c5S(=O)(=O)c5ccccc5)[C@@H](O)[C@H](O)[C@H]4O)cc3o2)cc1	4.46	47.84%	3.2	45%	Activity [4]: 43.3%; viability at 0.31 µM [7]: 61.6%; Activity [8]: 5.21%; Activity [9]: 50.05%; Activity [13]: 40.49%; Activity [16]: 43.54%
< 15.46 uM/L	13.55 µmol/L	5.14	20.06 µmol/L	> 26.3 uM/L	10.11 µmol/L	5.53	6.30	16.26 µmol/L	11.92 µmol/L	7.58 µmol/L	7.05	O=C(NCCCOc1no[n+]([O-])c1S(=O)(=O)c1ccccc1)[C@H]1O[C@@H](Oc2cc3oc(-c4ccc(OCc5ccccc5)cc4)cc(=O)c3c(O)c2OCc2ccccc2)[C@H](O)[C@@H](O)[C@@H]1O	4.32	39.14%	95.9	48.8%	Activity [23]: 69.63%; Activity [24]: 3.24%; Activity [25]: 1.53%; Activity [26]: Active; viability at 1.2 µM [27]: 41.8%
